Published values from different studies.
Target: Mitogen-activated protein kinase 7 (MAPK7, Homo sapiens, UniProt Q13164)

Compound	assay	setting	remaining binding [%]
COc1cnc(Nc2cccc(S(N)(=O)=O)c2)nc1N1CCN(c2ccccc2)C(=O)C1	binding, competition with immobilised ligand	1 µM	100
COc1ccnn2ncc(-c3ccnc(N(C)C)n3)c12	binding	1 µM	100
O=C(NS(=O)(=O)c1ccc(NCC2CCOCC2)c([N+](=O)[O-])c1)c1ccc(N2CCN(Cc3ccc(C(F)(F)F)cc3-c3ccc(Cl)cc3)CC2)cc1Oc1cnc2[nH]ccc2c1	cell-free assay, competition with immobilised ligand	1 µM	100
O=C(c1ccc(Nc2ncc(Cl)c(-c3ccc(Cl)s3)n2)cc1)N1CCC(N2CCCC2)CC1	binding, competition with immobilised ligand	1 µM	7.1
C[C@@H]1CCN(c2nccc(-c3cnn4ncccc34)n2)C1	binding	1 µM	100
CN([C@@H]1CCc2c(CC(=O)O)c3cc(S(C)(=O)=O)ccc3n2C1)S(=O)(=O)c1ccc(F)cc1	cell-free assay, competition with immobilised ligand	1 µM	96
N[C@@H]1CCN(c2nccc(-c3cnn4ncccc34)n2)C1	binding	1 µM	100
FC(F)(F)Oc1cccc(-c2cnc3ccc(-c4ccncc4)nn23)c1	cell-free assay, competition with immobilised ligand	5 µM	99
CN(c1ccnc(CNc2nc(Nc3ccc4c(c3)CC(=O)N4)ncc2C(F)(F)F)n1)S(C)(=O)=O	cell-free assay, competition with immobilised ligand	1 µM	78
CC1CCCN1c1nccc(-c2cnn3ncccc23)n1 (stereo not shown)	binding	1 µM	100
FC(F)(F)c1ccc2c(c1)nc(-c1cccnc1)n2C1CC1	cell-free assay, competition with immobilised ligand	1 µM	100
C[C@@H](c1ccc(-n2cnc3c(N)ncnc32)cc1)N1CCc2nn(C)c(Cc3ccccc3)c2C1=O	binding, competition with immobilised ligand	0.1 µM	89
O=C(NCCCN1CCOCC1)c1ccc(Nc2ncc(Cl)c(-c3ccc(Cl)s3)n2)cc1	binding, competition with immobilised ligand	1 µM	28
c1cnn2ncc(-c3ccnc(N4CCC45COC5)n3)c2c1	binding	1 µM	87
COc1ncc2cc3ccccc3nc2c1C#N	cell-free assay, competition with immobilised ligand	5 µM	100
CN(c1nccc(-c2cnn3ncccc23)n1)C1CC1	binding	1 µM	100
CN(C)C(=O)Cn1cc(-c2nc([C@@](C)(c3ccc(-c4cnc(N)nc4)cc3)C3CC3)no2)cn1	cell-free assay, competition with immobilised ligand	1 µM	90
Cc1cnc(Nc2ccc(C(=O)N3CCC(N4CCCC4)CC3)cc2)nc1-c1cc2ccccc2s1	binding, competition with immobilised ligand	1 µM	21
c1cncc(-c2cccc(Nc3nccc(NC4CCCCC4)n3)c2)c1	binding, competition with immobilised ligand	10 µM	92
O=C(NCC1CCOCC1)c1n[nH]cc1NC(=O)c1c(F)cccc1F	binding, competition with immobilised ligand	1 µM	90
Cc1cnn2ncc(-c3ccnc(N(C)C)n3)c2c1	binding	1 µM	96
O=C(Nc1cnc(Oc2ccc(F)cc2)nc1)N1CCc2ncccc2[C@@H]1c1ccc(F)cc1	cell-free assay, competition with immobilised ligand	1 µM	96
